# According to ChEMBL document CHEMBL1124865, “Synthesis and biological evaluation of a series of parenteral 3'-quaternary ammonium cephalosporins” (J Med Chem, 1990):
# Key:
# [1] = system: Klebsiella pneumoniae; assay: Antibacterial activity against Klebsiella pneumoniae X26; format: functional; settings: Klebsiella pneumoniae; read-out: MIC
# [2] = system: Staphylococcus aureus; assay: Antibacterial activity against penicillin G resistance Staphylococcus aureus; format: functional
# [3] = system: Escherichia coli; assay: In vivo efficacy against Escherichia coli infections in mice; format: functional; settings: Escherichia coli; read-out: MIC
# [4] = system: Streptococcus pyogenes; assay: Antibacterial activity against Streptococcus pyogenes; format: functional
# [5] = system: Pseudomonas aeruginosa; assay: Antibacterial activity against Pseudomonas aeruginosa PS18; format: functional
# [6] = system: Staphylococcus aureus; assay: Antibacterial activity against penicillin G susceptible Staphylococcus aureus; format: functional
# [7] = system: Pseudomonas aeruginosa; assay: In vivo efficacy against Pseudomonas aeruginosa infected mice treated at 1 hr and 5 hr post infection; format: functional
# [8] = system: Enterobacter cloacae; assay: In vitro relative hydrolysis rate against Enterobacter Ia; format: functional
# Outline: (§1)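 Spectrophotometric hydrolysis at 265 nm, substrate exposed to partially purified cell-free β-lactamase preparations; rate expressed as percentage of the cephaloridine rate.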
# [9] = system: Klebsiella pneumoniae; assay: microbe, parasite or virus in culture; format: functional
# [10] = system: Staphylococcus aureus; assay: In vivo efficacy against Staphylococcus aureus infected mice treated at 1 hr and 5 hr post infection; format: functional
# [11] = system: Enterobacter cloacae; assay: Antibacterial activity against Enterobacter cloacae 265A; format: functional
# [12] = system: Staphylococcus aureus; assay: In vivo efficacy against Staphylococcus aureus infections in mice; format: functional
# [13] = system: Pseudomonas aeruginosa; assay: Antibacterial activity against Pseudomonas aeruginosa X528; format: functional
# [14] = system: Pseudomonas aeruginosa; assay: In vitro relative hydrolysis rate against Pseudomonas Id; format: functional; outline: as §1
# [15] = system: Klebsiella pneumoniae; assay: In vitro relative hydrolysis rate against Klebsiella IV; format: functional; outline: as §1
# [16] = system: Staphylococcus aureus; assay: In vitro relative hydrolysis rate against Staphylococcus aureus; format: functional; outline: as §1
# [17] = system: Serratia marcescens; assay: Antibacterial activity against Serratia marcescens SE3; format: functional
# [18] = system: Escherichia coli; assay: In vivo efficacy against Escherichia coli infected mice treated at 1 hr and 5 hr post infection; format: functional
# [19] = system: Escherichia coli; assay: Antibacterial activity against Escherichia coli TEM; format: functional
# [20] = system: Escherichia coli; assay: Antibacterial activity against Escherichia coli EC14; format: functional; settings: Escherichia coli; read-out: MIC
# [21] = system: Pseudomonas aeruginosa; assay: In vivo efficacy against Pseudomonas aeruginosa infections in mice; format: functional
# [22] = system: Enterococcus faecium; assay: Antibacterial activity against Enterococcus faecium; format: functional; settings: Enterococcus faecium; read-out: MIC
# [23] = system: Streptococcus pneumoniae; assay: Antibacterial activity against Streptococcus pneumoniae; format: functional
# [24] = system: Enterobacter cloacae; assay: Antibacterial activity against Enterobacter cloacae EB5; format: functional
# [25] = system: Escherichia coli; assay: In vitro relative hydrolysis rate against Escherichia coli IIIa; format: functional; outline: as §1
# [26] = Terminal half life in dogs at the dose of 60 mg/kg.; format: ADME, organism-based, Canis lupus familiaris; parameters: dose 60 mg/kg; settings: dog, in vivo
# Outline: (§2)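 Overnight-fasted female mongrel dogs with a Foley bladder catheter; bolus into the cephalic vein. Plasma and urine collected before dosing and over 24 h after. Antibacterial activity measured by microbiological assay.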
# [27] = system: Canis familiaris; assay: Percent of dose in dogs urine at the dose of 60 mg/kg.; format: functional, Canis lupus familiaris; outline: as §2
# [28] = organism: Cavia porcellus; assay: In vitro relative anticholinergic potential in isolated guinea pig trachea; format: functional
# Outline: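 Guinea pig trachea in Krebs' solution at 37.5 °C, 95% O2/5% CO2, pH 7.4, 2 g resting tension. Cumulative carbachol log dose-response curve (3-fold steps) run before and 30 min after adding antagonist at 1 mM. […] Tukey test on log2 dose ratios.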
# [29] = Staphylococcus aureus, read-out: MIC
# [30] = Streptococcus pyogenes, read-out: MIC
# [31] = Pseudomonas aeruginosa, read-out: MIC
# [32] = Pseudomonas aeruginosa, read-out: ED50
# [33] = Klebsiella pneumoniae, read-out: MIC
# [34] = Staphylococcus aureus, read-out: ED50
# [35] = Enterobacter cloacae, read-out: MIC
# [36] = Serratia marcescens, read-out: MIC
# [37] = Escherichia coli, read-out: ED50
# [38] = Escherichia coli, read-out: MIC
# [39] = Streptococcus pneumoniae, read-out: MIC
SMILES,MIC [1],MIC [3],Hydrolysis rate [8],Hydrolysis rate [14],Hydrolysis rate [15],Hydrolysis rate [16],MIC [20],MIC [22],Hydrolysis rate [25],"MIC [2, 29]","MIC [4, 30]","MIC [5, 31]","MIC [6, 29]","MIC [9, 33]","MIC [11, 35]","MIC [13, 31]","MIC [17, 36]","MIC [19, 38]","MIC [23, 39]","MIC [24, 35]",further results
CO/N=C(\C(=O)N[C@@H]1C(=O)N2C(C(=O)[O-])=C(C[n+]3ccc(CC(=O)NO)cc3)CS[C@H]12)c1csc(N)n1 (stereo in doubt; 9),0.03 µg/mL,0.03 µg/mL,0.2,0.1,1.2,6.9,0.03 µg/mL,128 µg/mL,0.1,,,,,,,,,,,,MIC [2]: 4 µg/mL; MIC [4]: 0.03 µg/mL; MIC [5]: 4 µg/mL; MIC [6]: 2 µg/mL; ED50 [7]: 39 mg/kg; MIC [9]: 4 µg/mL; ED50 [10]: 1 mg/kg; MIC [11]: 32 µg/mL; MIC [12]: 1 µg/mL; MIC [13]: 8 µg/mL; MIC [17]: 0.125 µg/mL; ED50 [18]: <0.3 mg/kg; MIC [19]: 0.03 µg/mL; MIC [21]: 16 µg/mL; MIC [23]: 0.03 µg/mL; MIC [24]: 0.25 µg/mL
CO/N=C(\C(=O)N[C@@H]1C(=O)N2C(C(=O)[O-])=C(C[n+]3ccc4ccccc4c3)CS[C@H]12)c1csc(N)n1,0.015 µg/mL,0.015 µg/mL,0.3,0.1,2.8,9.3,0.015 µg/mL,128 µg/mL,0.2,1 µg/mL,< 0.008 µg/mL,4 µg/mL,1 µg/mL,2 µg/mL,8 µg/mL,2 µg/mL,0.06 µg/mL,0.03 µg/mL,0.015 µg/mL,0.06 µg/mL,"ED50 [7, 32]: 9 mg/kg; ED50 [10, 34]: 0.4 mg/kg; MIC [12, 29]: 1 µg/mL; ED50 [18, 37]: 0.04 mg/kg; MIC [21, 31]: 8 µg/mL"
CO/N=C(\C(=O)N[C@@H]1C(=O)N2C(C(=O)[O-])=C(C[n+]3ccc4ccsc4c3)CS[C@H]12)c1csc(N)n1,0.015 µg/mL,< 0.008 µg/mL,0.7,0.4,6.9,7.1,0.015 µg/mL,> 128 µg/mL,0.2,4 µg/mL,< 0.008 µg/mL,4 µg/mL,1 µg/mL,4 µg/mL,8 µg/mL,2 µg/mL,0.03 µg/mL,0.03 µg/mL,< 0.008 µg/mL,0.06 µg/mL,"ED50 [7, 32]: 9.5 mg/kg; ED50 [10, 34]: 0.4 mg/kg; MIC [12, 29]: 1 µg/mL; ED50 [18, 37]: 0.02 mg/kg; MIC [21, 31]: 4 µg/mL"
CO/N=C(\C(=O)N[C@@H]1C(=O)N2C(C(=O)[O-])=C(C[n+]3ccc(CC(=O)NO)cc3)CS[C@H]12)c1csc(N)n1 (stereo in doubt; 11),,,0.4,0.1,10.4,3.4,,,0.5,,,,,,,,,,,,ED50 [10]: 4 mg/kg
CO/N=C(\C(=O)N[C@@H]1C(=O)N2C(C(=O)[O-])=C(C[n+]3cccc4ccsc43)CS[C@H]12)c1csc(N)n1,0.03 µg/mL,0.015 µg/mL,0.1,0,1.5,9.6,0.03 µg/mL,128 µg/mL,0.5,2 µg/mL,0.03 µg/mL,8 µg/mL,1 µg/mL,4 µg/mL,4 µg/mL,4 µg/mL,0.06 µg/mL,0.06 µg/mL,0.03 µg/mL,0.125 µg/mL,"ED50 [7, 32]: 13.5 mg/kg; ED50 [10, 34]: 0.8 mg/kg; MIC [12, 29]: 1 µg/mL; ED50 [18, 37]: 0.05 mg/kg; MIC [21, 31]: 4 µg/mL"
CO/N=C(\C(=O)N[C@@H]1C(=O)N2C(C(=O)[O-])=C(C[n+]3ccc4sc(C)cc4c3)CS[C@H]12)c1csc(N)n1,< 0.008 µg/mL,,,,,,0.015 µg/mL,> 128 µg/mL,,4 µg/mL,< 0.008 µg/mL,8 µg/mL,0.5 µg/mL,1 µg/mL,4 µg/mL,2 µg/mL,0.06 µg/mL,0.015 µg/mL,< 0.008 µg/mL,0.06 µg/mL,half-life [26]: 1.67 h; Percent of dose recovered in urine [27]: 64%
CO/N=C(\C(=O)N[C@@H]1C(=O)N2C(C(=O)[O-])=C(C[n+]3ccc4nc(C)n(C)c4c3)CS[C@H]12)c1csc(N)n1,0.015 µg/mL,,,,,,0.015 µg/mL,128 µg/mL,,,0.015 µg/mL,8 µg/mL,2 µg/mL,2 µg/mL,4 µg/mL,2 µg/mL,,0.015 µg/mL,0.015 µg/mL,,RAP [28]: 2
